The text below walks through data of ChEMBL document CHEMBL1133118 (J Med Chem, 2000).

For assay [1], the target named is Adenosine receptors; A1 & A3 (Homo sapiens) (UniProt P30542+P0DMS8). The assay is described as follows: Ratio of binding affinity of human A1 receptor to that of human A3 receptor. The format is protein assay. Put shortly:
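Ki ratio from displacement in CHO membranes, 6–8 concentrations, n=3-6, filtration counting. A1: 1 nM [3H]DPCPX, 50 μg protein, 120 min at 25 °C, nonspecific with 10 μM CHA. A3: 1 nM [3H]MRE3008-F20, 50 μg protein, Tris/10 mM MgCl2 pH 7.4, 120 min at 4 °C, nonspecific with 1 μM MRE3008-F20.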

Assay [2] addresses T1, Adenosine receptor A1 (Homo sapiens, UniProt P30542).
T1 sequence (P30542 whole entry): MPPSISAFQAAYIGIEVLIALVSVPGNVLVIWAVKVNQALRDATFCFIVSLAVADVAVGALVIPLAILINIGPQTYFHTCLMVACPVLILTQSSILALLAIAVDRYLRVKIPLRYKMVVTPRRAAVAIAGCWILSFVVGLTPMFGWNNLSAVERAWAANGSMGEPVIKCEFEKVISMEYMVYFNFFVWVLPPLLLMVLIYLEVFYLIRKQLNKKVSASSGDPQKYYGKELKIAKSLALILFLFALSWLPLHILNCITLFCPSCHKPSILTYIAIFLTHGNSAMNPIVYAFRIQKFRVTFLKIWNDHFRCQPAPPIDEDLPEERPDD
Nature of the assay: Displacement of [3H]DPCPX from human adenosine A1 receptor expressed in CHO cells; range 1.72-2.36. The format is cell-based. For orientation: Loss of bound radioactivity is the signal in a displacement assay; it reports binding, not function.

For assay [3], the target named is T2, Adenosine receptor A2b (Homo sapiens, UniProt P29275).
T2 sequence (P29275 whole entry): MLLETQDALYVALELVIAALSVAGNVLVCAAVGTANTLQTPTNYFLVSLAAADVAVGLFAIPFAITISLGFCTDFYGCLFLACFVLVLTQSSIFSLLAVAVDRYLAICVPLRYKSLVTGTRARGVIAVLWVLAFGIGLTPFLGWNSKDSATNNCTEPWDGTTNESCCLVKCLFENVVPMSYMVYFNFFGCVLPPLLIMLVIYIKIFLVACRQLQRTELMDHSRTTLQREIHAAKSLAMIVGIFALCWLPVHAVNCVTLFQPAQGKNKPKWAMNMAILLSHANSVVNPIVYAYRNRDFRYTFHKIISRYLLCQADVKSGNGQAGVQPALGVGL
Nature of the assay: Displacement of [3H]-DPCPX from Adenosine A2b receptor expressed in […]; range 7.4-11.3. The format is cell-based.

The target of assay [4] is T3, Adenosine receptor A3 (Homo sapiens) (UniProt P0DMS8).
T3 sequence (whole entry): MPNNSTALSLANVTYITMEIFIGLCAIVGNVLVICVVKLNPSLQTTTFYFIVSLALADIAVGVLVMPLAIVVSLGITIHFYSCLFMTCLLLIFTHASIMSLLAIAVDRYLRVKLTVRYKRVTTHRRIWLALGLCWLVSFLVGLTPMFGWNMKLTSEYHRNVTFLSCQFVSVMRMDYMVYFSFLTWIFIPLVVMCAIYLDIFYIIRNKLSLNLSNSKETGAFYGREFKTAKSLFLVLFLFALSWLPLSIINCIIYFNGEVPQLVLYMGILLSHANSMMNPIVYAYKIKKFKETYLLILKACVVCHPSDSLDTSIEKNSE
The assay is described as follows: Percent reversal of 100 nM IB-MECA-inhibited cAMP accumulation in CHO cells expressing human adenosine A3 receptor at 1 uM. The format is functional, cell-based. Put shortly:
(§1)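 CHO cells stably expressing human A3 receptor; membranes in 50 mM Tris HCl, 10 mM MgCl2, 1 mM EDTA pH 7.4 with 5 μM GTP, 0.5 mM […] and 2.0 IU/mL adenosine deaminase. Preincubated 10 min at 37 °C, then IB-MECA (100 nM) and/or antagonist with 1 mM ATP and 10 μM forskolin for 10 min. Boiled 2 min. cAMP read by [3H]cAMP competition with adrenal binding protein.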
(Cyclic AMP is a second messenger, typically raised through Gs and lowered through Gi signalling.)

The target in assay [5] is Adenosine receptors; A2b & A3 (Homo sapiens) (UniProt P29275+P0DMS8). The assay is described as follows: Ratio of binding affinity of human A2B receptor to that of human A3 receptor. The format is protein assay. The procedure, abridged:
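Ki ratio, n=3-6, 6–8 concentrations. A2B in HEK-293 membranes (20 μg): 40 nM [3H]DPCPX, 50 mM Tris HCl, 10 mM MgCl2, 1 mM EDTA, 0.1 mM benzamidine pH 7.4, 2 IU/mL adenosine deaminase, 60 min at 25 °C, nonspecific with 100 μM NECA. A3 in CHO membranes (50 μg): 1 nM [3H]MRE3008-F20, 120 min at 4 °C.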

Assay [6] deals with T4, Adenosine receptor A3 (Homo sapiens, UniProt P0DMS8).
T4 sequence (P0DMS8 whole entry): T3 sequence (whole entry)
Nature of the assay: Displacement of [3H]MRE3008-F20 from human adenosine A3 receptor expressed in CHO cells; range 664-738. The format is cell-based.

In assay [7] the target is T3, Adenosine receptor A3 (Homo sapiens). The assay is described as follows: Percent reversal of 100 nM IB-MECA-inhibited cAMP accumulation in CHO cells expressing human adenosine A3 receptor at 1 uM; range 92-102. Type of assay: functional, cell-based. The procedure, abridged:
as §1

For assay [8], the target named is T2, Adenosine receptor A2b. The assay is described as follows: Displacement of [3H]DPCPX from Adenosine A2b receptor expressed in […]; range 19-27. The format is cell-based.
In assay [9] the target is T5, Adenosine receptor A2a (Homo sapiens, UniProt P29274). The assay is described as follows: biochemical.
T5 sequence (P29274 whole entry): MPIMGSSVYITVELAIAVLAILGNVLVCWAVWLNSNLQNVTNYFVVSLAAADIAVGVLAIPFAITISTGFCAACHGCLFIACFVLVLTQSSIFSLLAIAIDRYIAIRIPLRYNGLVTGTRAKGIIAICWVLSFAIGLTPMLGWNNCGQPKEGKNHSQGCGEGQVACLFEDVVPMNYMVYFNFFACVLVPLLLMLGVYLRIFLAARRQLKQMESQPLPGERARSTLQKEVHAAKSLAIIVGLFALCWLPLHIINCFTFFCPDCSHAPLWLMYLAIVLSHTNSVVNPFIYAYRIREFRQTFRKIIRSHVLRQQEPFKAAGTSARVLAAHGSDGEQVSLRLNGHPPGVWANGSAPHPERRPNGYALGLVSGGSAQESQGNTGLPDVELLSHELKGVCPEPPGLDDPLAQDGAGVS
The target in assay [10] is T1, Adenosine receptor A1. The assay is described as follows: Displacement of [3H]DPCPX from human adenosine A1 receptor expressed in CHO cells; range 6.5-8.7. The format is cell-based.
The target of assay [11] is T4, Adenosine receptor A3. The assay is described as follows: Inhibition of cAMP accumulation in CHO cells expressing human adenosine A3 receptor; range 1.1-3.8. The format is functional, cell-based.
The target of assay [12] is T4, Adenosine receptor A3. Nature of the assay: Displacement of [3H]MRE3008-F20 from human adenosine A3 receptor expressed in CHO cells; range 1.42-1.79. Type of assay: cell-based.
In assay [13] the target is T3, Adenosine receptor A3 (Homo sapiens). The note with it: CHO, 1 uM.
In assay [14] the target is T2, Adenosine receptor A2b. Nature of the assay: Displacement of [3H]DPCPX from Adenosine A2b receptor expressed in […]; range 107-210. The format is cell-based.
For assay [15], the target named is T4, Adenosine receptor A3. The assay is described as follows: Inhibition of cAMP accumulation in CHO cells expressing human adenosine A3 receptor; range 10.8-21.5. The format is functional, cell-based.
In assay [16] the target is T5, Adenosine receptor A2a. The assay is described as follows: Displacement of [3H]-SCH- 58261 from human adenosine A2A receptor expressed in CHO cells; range 160-210. Type of assay: cell-based. The procedure, abridged:
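CHO membranes expressing human A2A receptor (50 μg protein) in 50 mM Tris HCl, 10 mM MgCl2, pH 7.4, competed against [3H]SCH 58261. At least 6–8 test concentrations were used, with 60 min incubation at 25 °C. Nonspecific binding defined by 50 μM NECA; n=3-6.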

Assay [17] has as its target T4, Adenosine receptor A3. Nature of the assay: Displacement of [3H]MRE3008-F20 from human adenosine A3 receptor expressed in CHO cells; range 0.27-0.34. The format is cell-based.
Assay [18] addresses T4, Adenosine receptor A3. Nature of the assay: Inhibition of cAMP accumulation in CHO cells expressing human adenosine A3 receptor; range 2.9-6.0. Type of assay: functional, cell-based.
For assay [19], the target named is T5, Adenosine receptor A2a. The assay is described as follows: Displacement of [3H]-SCH- 58261 from human adenosine A2A receptor expressed in CHO cells; range 65-92. The format is cell-based. The procedure, abridged:
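Membranes from CHO cells stably expressing human A2A receptor, grown in DMEM/F12 without nucleosides, resuspended in 50 mM Tris HCl, 10 mM MgCl2, pH 7.4; 50 μg protein/assay. Competition with [3H]SCH 58261 at 6–8 or more compound concentrations, 60 min at 25 °C; nonspecific binding with 50 μM NECA. Filtration on GF/B filters, scintillation counting; n=3-6.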

The target in assay [20] is T3, Adenosine receptor A3 (Homo sapiens). The note with it: CHO, 1 uM. This is another data set of the same source.
Assay [21] deals with T1, Adenosine receptor A1. Nature of the assay: Displacement of [3H]DPCPX from human adenosine A1 receptor expressed in CHO cells; range 269-326. The format is cell-based.
In assay [22] the target is T2, Adenosine receptor A2b. Nature of the assay: Displacement of [3H]DPCPX from Adenosine A2b receptor expressed in […]; range 260-352. Type of assay: cell-based.
Assay [23] deals with T4, Adenosine receptor A3. Nature of the assay: Inhibition of cAMP accumulation in CHO cells expressing human adenosine A3 receptor. Type of assay: functional, cell-based.
For assay [24], the target named is T3, Adenosine receptor A3 (Homo sapiens). Nature of the assay: Percentage of blockade by 1 uM of the inhibition by 100 nM IB-MECA-inhibited cAMP accumulation in CHO cells expressing human adenosine A3 receptor. Type of assay: functional, cell-based. The procedure, abridged:
as §1

The target of assay [25] is T4, Adenosine receptor A3. Nature of the assay: biochemical.
The target of assay [26] is T4, Adenosine receptor A3. Nature of the assay: Displacement of [3H]MRE3008-F20 from human adenosine A3 receptor expressed in CHO cells; […]. The format is cell-based.
The target of assay [27] is T2, Adenosine receptor A2b. Nature of the assay: Displacement of [3H]DPCPX from Adenosine A2b receptor expressed in […]; range 70-94. The format is cell-based.

Molecules are shown by their SMILES.

What is called Ki is a dissociation constant, usually derived from enzyme kinetics or from competition with a known ligand. For orientation: inhibition means how much of the control response was suppressed. In the case of `CC(C)CCn1cc2c(nc(N)n3nc(-c4ccco4)nc23)n1`, the Ratio in assay [1] was found to be 0.002; in assay [5], 0.013. Also, the Ki in assay [2] stood at 2 nM; in assay [3], 9.1 nM; in assay [6], 700 nM. Moreover, the inhibition in [4] was 14%.
Usually IC50 stands for the concentration needed to halve the response being measured. Higher therefore signals weaker potency in that assay. Regarding `COc1ccc(NC(=O)Nc2nc3ccc(Cl)cc3c3nc(-c4ccco4)nn23)cc1`, the figures for the Ratio in [1] and in assay [5] were 43 and 158, respectively. In assay [7], the inhibition was found to be 97%. In addition, the Ki was determined as 22 nM in assay [8], 9.4 nM in assay [9] and 7.6 nM in assay [10]. The same molecule came in with an IC50 in [11] of 2 nM.
Consider `CCn1cc2c(nc(NC(=O)Nc3cccc(Cl)c3)n3nc(-c4ccco4)nc23)n1`, for which the Ratio was found to be 155 in assay [1] and 93.7 in assay [5]. Further, the Ki in assay [12] was 1.6 nM; in [14] it was 150 nM; in [16], 180 nM. Moreover, the inhibition in [13] was 68%. In assay [15], this molecule gave an IC50 of 14.8 nM.
As to `CCCCn1cc2c(nc(NC(=O)Nc3ccc(OC)cc3)n3nc(-c4ccco4)nc23)n1`, the Ratio in assay [1] was 925; in [5], 946. The inhibition constant Ki in [17] is 0.32 nM; in assay [19], 80 nM; in assay [21], 296 nM; in assay [22] it was 303 nM. In assay [18], this molecule returned an IC50 of 4.1 nM. This molecule also yielded an inhibition in assay [20] of 93%.
For `Nc1nc2ccc(Cl)cc2c2nc(-c3ccco3)nn12` [CGS-15943], the IC50 in assay [23] was determined as 406 nM. The molecule also registered an inhibition in assay [24] of 30%. Further, the Ki in [25] amounted to 85 nM.
For the molecule `COc1ccc(NC(=O)Nc2nc3nn(CCc4ccccc4)cc3c3nc(-c4ccco4)nn23)cc1`, the Ratio was 205 in assay [1] and 82.6 in [5]. Also, the Ki came to 0.98 nM in assay [26] and 81 nM in [27]. The molecule further had an IC50 in assay [23] of 13.9 nM.
